Compounds with a hit are over-represented: about 4.2% of the library has one in this group of screens.
GalR3 antag = GalR3 antagonists in HEK293 cells, primary screen, cell-based, fluorescence readout; Galanin receptor type 3 (Homo sapiens), O60755; hit rate 0.44% among 360,000; HEK293 GalR3-CNG cAMP membrane potential fluorescence; galR3 body fused to GalR1 C-terminus; inhibition, % at 3 µM;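 active = inhibition above the screen-wide average plus 3 SD, cut at about 13% in these data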;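 also: forskolin and galanin both at EC90 stimulate the cells; cAMP rise reported by CNG channel membrane potential dye signal; 0% = forskolin plus galanin with DMSO and 100% = forskolin alone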
Target sequence (O60755 1-299 limits assumed): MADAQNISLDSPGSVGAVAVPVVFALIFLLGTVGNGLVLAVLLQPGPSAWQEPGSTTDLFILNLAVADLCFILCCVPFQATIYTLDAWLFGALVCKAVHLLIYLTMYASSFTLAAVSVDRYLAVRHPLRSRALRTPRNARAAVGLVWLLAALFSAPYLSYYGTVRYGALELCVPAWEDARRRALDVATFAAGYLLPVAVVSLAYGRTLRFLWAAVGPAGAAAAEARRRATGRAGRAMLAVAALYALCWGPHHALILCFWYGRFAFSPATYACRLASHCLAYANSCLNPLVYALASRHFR
CHO parental Ca = ATP-evoked calcium signal inhibitors, parental CHO, primary screen, counter-screen for OX1R antagonist project, cell-based, fluorescence, Fluo-8 calcium dye. inhibition, % at 5.6 µM. parental CHO-K1, ATP-induced calcium, Fluo-8 fluorescence. hit rate 0.63% among 330,000;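 active = inhibition above that plate's mean sample inhibition plus 3 SD, cut at about 26% in these data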;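 also: 0% = ATP-challenged DMSO wells and 100% = DMSO wells without ATP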
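Test system: untransfected parental CHO cell line. Compound: one dose, 5.6 µM nominal. Detection: intracellular calcium via Fluo-8 no-wash fluorescent dye. Measure: % inhibition. Benchmarks: ATP-challenged DMSO wells low, unchallenged DMSO wells high.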
OX1R antag-1 = OX1R (HCRTR1) antagonists, primary screen, fluorescence, CHO/OX1R cells, Fluo-8 calcium, orexin A. Orexin/Hypocretin receptor type 1 (Homo sapiens), O43613. Fluo-8 calcium fluorescence. inhibition, % at 5 µM. hit rate 0.43% among 330,000. AID 434989, 2010;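 active = inhibition above its plate's threshold, mean inhibition of all tested compounds on the plate plus 3 SD, cut at about 37% in these data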;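 also: 0% = orexin A challenge wells and 100% = SB-334867-A antagonist wells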
TAAR1 agonist = human TAAR1 agonists, primary screen, Fluo-8 calcium fluorescence, CHO RD-HGA16 cells; activation, % at 3 µM; Trace amine-associated receptor 1 (Homo sapiens), Q96RJ0; vehicle wells 0%, saturating PEA agonist 100%; hit rate 0.99% among 360,000;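 active = activation above the mean activation of all test compounds in the run plus 3 SD, cut at about 38% in these data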
Target sequence (Q96RJ0 whole entry, looked up): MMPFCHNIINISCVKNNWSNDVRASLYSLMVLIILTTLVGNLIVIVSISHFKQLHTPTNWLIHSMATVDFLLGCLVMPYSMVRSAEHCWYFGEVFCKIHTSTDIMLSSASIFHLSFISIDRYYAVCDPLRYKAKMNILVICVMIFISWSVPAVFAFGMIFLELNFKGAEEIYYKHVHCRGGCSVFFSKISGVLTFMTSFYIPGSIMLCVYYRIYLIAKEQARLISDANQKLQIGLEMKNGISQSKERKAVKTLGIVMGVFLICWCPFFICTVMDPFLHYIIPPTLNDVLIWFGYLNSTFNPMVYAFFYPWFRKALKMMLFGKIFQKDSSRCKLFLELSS
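Assay system: CHO-derived RD-HGA16 cells with stable Gα16 and human TAAR1; timing: 17-24 h seeding, 75 min 37 °C dye, 30 min RT; read-out: % activation from peak over basal fluorescence ratio, DMSO-to-PEA scaled; measured by: kinetic Fluo-8 calcium fluorescence; benchmarks: low control DMSO, high control PEA (EC100); doses: 3 µM single concentration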
TAAR1 antag = human TAAR1 antagonists, primary screen, Fluo-8 calcium fluorescence, CHO RD-HGA16 cells | inhibition, % at 3 µM | hit rate 1.5% among 360,000 | AID 624466, 2012 | antagonist | Trace amine-associated receptor 1 (Homo sapiens), Q96RJ0;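 active = inhibition above a per-plate cutoff, the mean inhibition of test compounds on that plate plus 3 SD, cut at about 49% in these data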;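 also: 0% = DMSO plus EC80 beta-PEA response and 100% = DMSO alone without agonist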
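System: RD-HGA16 CHO cells with stable hTAAR1 and Gα16 | Probe or stimulus: EC80 β-phenethylamine stimulus | Dosing: 3 µM, single point | Times: Dye loading 75 min at 37 °C, then 30 min room temperature | Measured by: Fluo-8 calcium-sensitive fluorescence | Read-out basis: % inhibition of agonist calcium response | Replicates: n of 1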
OX1R antag-2 = antagonists of human orexin 1 receptor (OX1R) | hit rate 1.8% among 330,000 | inhibition, % at 6.6 µM | AID 485270, 2010 | Orexin/Hypocretin receptor type 1 (Homo sapiens), O43613 | OX1R-expressing cells, FRET antagonist read-out; in the data active = inhibition mostly above about 38%, no sharp cut-off; inactive = mostly below about 40%;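 also: 0% = agonist challenge alone and 100% = reference antagonist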
nonsel antag count = nonselective antagonists in TAAR1 counter-screen cells, counter-screen for hTAAR1 antagonist project, cell-based, fluorescence, calcium | inhibition, % at 3 µM | counterscreen cell line, antagonist mode | shares compounds with TAAR1 antag | AID 651780, 2012 | hit rate 77% among 2,400; in the data active = inhibition above about 22%;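 also: CHO-Ga16 host cells stimulated with ATP at an EC80 level; 0% = agonist EC80 plus vehicle and 100% = vehicle without agonist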
TAAR1 antag conf = human TAAR1 antagonists, retest of hits, confirmation, cell-based, fluorescence. inhibition, % at 3 µM. hit rate 40% among 2,400. shares compounds with TAAR1 antag. TAAR1-expressing cells, fluorescence antagonist read-out. AID 651785, 2012; in the data active = inhibition above about 49%;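 also: CHO-Ga16 host cells challenged with agonist PEA near its EC80; 0% = agonist at EC80 plus vehicle and 100% = vehicle with no agonist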
Ga16 ag counter-1 = calcium activation in Ga16-expressing cells, counter-screen for TAAR1 antagonist project, cell-based, fluorescence | shares compounds with TAAR1 antag | agonist counterscreen | activation, % at 3 µM | hit rate 18% among 2,400; in the data active = activation above about 12%;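 also: 0% = vehicle wells and 100% = saturating stimulus response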
TAAR1 ag count = TAAR1 activation by candidate antagonists – cell-based, fluorescence, counter-screen for TAAR1 antagonist project | activation, % at 3 µM | shares compounds with TAAR1 antag | AID 651955, 2012 | hit rate 2% among 2,400 | hTAAR1 cell line, agonist mode; in the data active = activation above about 37%;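 also: CHO cells stably expressing TAAR1 with calcium dye readout; 0% = DMSO vehicle and 100% = full agonist response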
TAAR1 ag confirm = human TAAR1 agonists, retest of hits, confirmation, Fluo-8 calcium fluorescence, CHO RD-HGA16 cells. shares compounds with TAAR1 agonist. scaled: DMSO 0%, maximal phenethylamine 100%. activation, % at 3 µM. hit rate 82% among 2,400;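 active = activation above a cutoff set at the run's mean compound activation plus 3 SD, cut at about 39% in these data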
Ga16 ag counter-2 = nonselective calcium mobilization agonists, CHO-Ga16 cells, counter-screen for hTAAR1 agonist project, cell-based, fluorescence, CHO-Ga16 parental line; shares compounds with TAAR1 agonist; Fluo-8 calcium fluorescence; normalized to maximal ATP response, DMSO zero; activation, % at 3 µM; hit rate 50% among 2,400; AID 651787, 2012;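 active = activation above the run cutoff, the mean activation over all tested wells plus 3 SD, cut at about 12% in these data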;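 also: 0% = DMSO wells and 100% = maximal ATP response on the peak over basal ratio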
TAAR1 desensitize = TAAR1 desensitization by agonist hits, confirmation, counter-screen for TAAR1 agonist project, cell-based, fluorescence, tachyphylaxis; hit rate 46% among 2,400; shares compounds with TAAR1 agonist; CHO RD-HGA16 hTAAR1, Fluo-8 calcium, beta-PEA response inhibition; inhibition, % at 3 µM;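 active = inhibition above the run cutoff, the mean inhibition of all test compounds plus 3 SD, cut at about 49% in these data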;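 also: beta-PEA stimulus applied at its EC80; loss of beta-PEA calcium signal after compound pretreatment read as receptor desensitization; 0% = DMSO with beta-PEA at EC80 and 100% = DMSO alone without agonist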
Ga16 nonsel ant = inhibition of ATP-evoked calcium response in CHO-Ga16 cells, counter-screen for TAAR1 agonist project, cell-based, fluorescence; shares compounds with TAAR1 agonist; CHO-Ga16 ATP-induced calcium, Fluo-8 fluorescence; inhibition, % at 3 µM; hit rate 39% among 2,400;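 active = inhibition above the plate's mean compound inhibition plus 3 SD, computed per plate, cut at about 22% in these data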;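 also: 0% = EC80 ATP with DMSO and 100% = DMSO wells without ATP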
The depositor's hits bear a star; / = not tested or not shown.

SMILES	GalR3 antag	CHO parental Ca	OX1R antag-1	TAAR1 agonist	TAAR1 antag	OX1R antag-2	nonsel antag count	TAAR1 antag conf	Ga16 ag counter-1	TAAR1 ag count	others
COC(=O)C1=C(c2ccc(F)cc2OCc2ccccc2)C[C@@H]2CC[C@H]1N2C(=O)NCc1ccc([N+](=O)[O-])cc1	-10	-29	-9	6	58*	9	27*	33	2	-3
O=c1[nH]c2ccccc2n1C1CCN(C(CCc2ccccc2)c2nnnn2C2CCCCC2)CC1 (stereo unspecified)	-3	/	/	9	58*	/	26*	46	4	11
NP(=O)(Oc1ccccc1)Oc1ccccc1	-6	/	/	2	7	/	/	/	/	/
CN1OCC2Cn3c(nc4ccccc43)C21 (stereo unspecified)	-3	-14	-5	14	8	4	/	/	/	/
C=C1[C@@H](C)[C@H]2[C@H](Cc3ccccc3)NC(=O)[C@]23OC(=O)/C=C/[C@H](O)CCC[C@@H](C)C/C=C/[C@H]3[C@@H]1O	0	-12	-16	20	72*	19	32*	55*	11	13
O=P(Nc1ccccc1)(Oc1ccccc1)Oc1ccccc1	-5	-8	-7	8	74*	27	27*	59*	8	6
Cc1c(C(=O)N2CCC3(CC2)OCCO3)sc2ncnc(N3CCN(c4ccccn4)CC3)c12	1	-11	-8	23	61*	12	28*	50*	8	7
COc1ccccc1OCCCn1cc(C(=O)c2ccco2)c2ccccc21	-6	-35	-26	7	54*	41	27*	39	4	4
CCN1CCN(C(=O)COc2ccc3oc4c(c3c2)CCCC4)CC1	-2	-14	-46	1	-11	2	/	/	/	/
CCCCN1C(=O)NC(=O)C2(Cc3c(nc4ccccn4c3=O)N3CCc4ccccc4C32)C1=O (stereo unspecified)	-3	-5	-27	61*	24	1	/	/	/	/	TAAR1 ag confirm=90*;Ga16 ag counter-2=33*;TAAR1 desensitize=40;Ga16 nonsel ant=11
O=C(c1ccc(F)cc1Cl)N1CCC2(CC1)OCCO2	-4	-3	4	-1	1	4	/	/	/	/
Cc1cc(N2CCNCC2)nc2ccccc12	-13	-8	4	2	8	8	/	/	/	/
CC(=O)c1ccc2c(c1)C1C(Cl)C(Sc3ccccc3[N+](=O)[O-])CC1C(c1ccccc1[N+](=O)[O-])N2 (stereo unspecified)	-8	5	0	9	58*	41	34*	46	7	4
COc1ccc2c(c1)NP(=S)(c1ccccc1)N2C (stereo unspecified)	-3	/	/	0	-11	/	/	/	/	/
COc1ccc(C(c2nnnn2-c2ccc(OC)cc2)N2CCC(n3c(=O)[nH]c4ccccc43)CC2)cc1 (stereo unspecified)	-5	/	/	12	44	/	/	/	/	/
Cc1cccc(NP(=O)(Oc2ccccc2)Oc2ccccc2)c1C	-9	-2	4	5	73*	17	24*	44	6	3
c1ccc(-c2nc3ccccc3nc2-c2ccc(CN3CCC(n4nnc5ccccc54)CC3)cc2)cc1	-8	/	/	1	51*	/	16	32	0	-2
CSCCC(c1nnnn1C1CCCC1)N1CCC(n2c(=O)[nH]c3ccccc32)CC1 (stereo unspecified)	-5	/	/	23	56*	/	23*	48	8	21
Cc1ccccc1C(=O)NCCN1CCC2(CC1)C(=O)NCN2c1ccccc1	-5	/	/	2	-28	/	/	/	/	/
Cc1cc(/C=C2\C(=O)NC(=O)N(c3cccc(F)c3)C2=O)c(C)n1-c1ccc(C(=O)O)c(Cl)c1	-8	12	5	3	-10	10	/	/	/	/
COc1cccc(OC)c1CN1CCCC(C(=O)c2cccc(Cl)c2)C1 (stereo unspecified)	-3	-16	-29	4	-9	10	/	/	/	/
CSCCC(c1nnnn1-c1c(C)cccc1C)N1CCC(n2c(=O)[nH]c3ccccc32)CC1 (stereo unspecified)	0	/	/	11	53*	/	24*	55*	7	14
O=P(Nc1cccnc1)(Oc1ccccc1Cl)Oc1ccccc1Cl	-2	-12	-32	10	70*	20	32*	47	7	9
COC(=O)C1=C(c2cccc(OC)c2OC)C[C@@H]2CC[C@H]1N2C(=O)N1CCOCC1	-8	-4	-2	7	2	21	/	/	/	/
